From ChEMBL document CHEMBL1127046, “Antitumor agents. 3. Synthesis and biological activity of 4 beta-alkyl derivatives containing hydroxy, amino, and amido groups of 4'-O-demethyl-4-desoxypodophyllotoxin as antitumor agents” (J Med Chem, 1993)

Key:
P388 [1] = experiment: Cytotoxicity against P388 leukemia; assay type: functional, cell-based; conditions: Mus musculus
Tubulin = Tubulin (Bos taurus, UniProt Q6B856+Q862L2+Q862F3); experiment: Drug concentration needed to produce a 50% reduction of bovine brain tubulin polymerization relative to the control
[2] = Inhibition of DNA topoisomerase II from rat liver measured as 50% reduction in the amount of minicircle DNA relative to the control
[3] = Inhibition of growth of hepatoma HLF cell line; assay type: functional; conditions: Homo sapiens, read-out: ED50 (the source's name)
Summary of the method: (§1)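 Cells were seeded and cultured for 24 h, then exposed to drug for 96 or 4 h. Cells were counted by hemocytometer. IC50 is the concentration giving a 50% reduction in cell number relative to control.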

P388 [4] = experiment: Antitumor activity in vivo expressed as the percentage increase in life span at the P388 dose of 1..3 (mg/kg/day); assay type: functional, Mus musculus
Summary of the method: (§2)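 P388 leukaemia, 1 × 10^6 cells given sc to male CDF1 mice (5 weeks old) on day 0. Drug was dosed iv on days 1–5 in saline with 3.5% DMSO and 6.5% Tween 80. Groups had 7 mice; controls had 10. ILS was calculated from mean survival time of treated versus control mice, excluding 30-day survivors.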

A549 = experiment: Inhibition of growth lung non-small cell carcinoma A-549 cell line; assay type: functional; conditions: Homo sapiens, read-out: ED50 (the source's name); summary of the method: as §1
P388 [5] = experiment: Antitumor activity in vivo expressed as the percentage increase in life span at the P388 dose of 2.3 (mg/kg/day); assay type: functional, Mus musculus; summary of the method: as §2
P388 [6] = experiment: Antitumor activity in vivo expressed as the percentage increase in life span at the P388 dose of 4 (mg/kg/day); assay type: functional, Mus musculus; summary of the method: as §2
[7] = system: Lewis lung carcinoma cell line; experiment: Increased life span at the lewis lung dose of 0.77 (mg/kg/day); assay type: functional, Mus musculus
[8] = system: Lewis lung carcinoma cell line; experiment: Mean body weight change after inoculation of 3.2 x 10 e 5 cells iv and administration of compounds iv from days 1-5 at the dose of 7 (mg/kg/day); assay type: functional, Mus musculus
Summary of the method: (§3)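 Male BDF1 mice (5 weeks) given 3.2 x 10^5 Lewis lung carcinoma cells iv on day 0, then dosed iv on days 1–5. Seven mice per group, 14 controls. Mean body weight change (g) taken from day 0 to day 6.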

[9] = Inhibition of growth of lung non-small cell carcinoma PC-7 cell line; assay type: functional; conditions: Homo sapiens, read-out: ED50 (the source's name); summary of the method: as §1
COLO 320DM = experiment: Inhibition of growth of colon cancer COLO 320DM cell line; assay type: functional; conditions: Homo sapiens, read-out: ED50 (the source's name); summary of the method: as §1
[10] = system: Lewis lung carcinoma cell line; experiment: Increased life span at the lewis lung dose of 7 (mg/kg/day); assay type: functional, Mus musculus
[11] = system: Lewis lung carcinoma cell line; experiment: Percentage inhibition of tumor growth at the lewis lung dose of 7 (mg/kg/ day); assay type: functional, Mus musculus
Summary of the method: (§4)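 Lewis lung carcinoma fragments (2 mm3) implanted sc into male BDF1 mice (5 weeks) on day 0. Compound given iv on days 4–8, in saline or saline with 3.5% DMSO and 6.5% Tween 80. Seven mice per group, 10 controls. Percent inhibition from mean tumour weight versus control on day 17; p<0.05, 0.01 or 0.001 versus control.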

[12] = Inhibition of growth of renal cancer G-402 cell line; assay type: functional; conditions: Homo sapiens, read-out: ED50 (the source's name)
Summary of the method: (§5)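 Human tumour cell lines plated and grown 24 h in a CO2 incubator, then exposed to compound for 96 or 4 h. Cells counted by hemocytometer. IC50 is the concentration giving 50% reduction in cell number versus untreated control.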

[13] = system: Lewis lung carcinoma cell line; experiment: Mean body weight change after inoculation of 3.2 x 10 e 5 cells iv and administration of compounds iv from days 1-5 at the dose of 0.77 (mg/kg/day); assay type: functional, Mus musculus; summary of the method: as §3
Homo sapiens = species on record: Homo sapiens; experiment: Inhibition of growth of hepatoma HLE cell line; assay type: functional; conditions: read-out: ED50 (the source's name); summary of the method: as §1
[14] = system: Lewis lung carcinoma cell line; experiment: Percentage inhibition of tumor growth at the lewis lung dose of 4 (mg/kg/ day); assay type: functional, Mus musculus; summary of the method: as §4
ACHN = experiment: Inhibition of growth of renal cancer ACHN cell line; assay type: functional; conditions: Homo sapiens, read-out: ED50 (the source's name); summary of the method: as §5
[15] = Inhibition of growth of colon carcinoma COLO 2-1 cell line; assay type: functional; conditions: Homo sapiens, read-out: ED50 (the source's name); summary of the method: as §1
[16] = system: Lewis lung carcinoma cell line; experiment: Increased life span at the lewis lung dose of 1.3 (mg/kg/day); assay type: functional, Mus musculus
SBC-3 = experiment: Inhibition of growth of lung small cell carcinoma SBC-3 cell line; assay type: functional; conditions: Homo sapiens, read-out: ED50 (the source's name); summary of the method: as §5
[17] = system: Lewis lung carcinoma cell line; experiment: Increased life span at the lewis lung dose of 2.3 (mg/kg/day); assay type: functional, Mus musculus
[18] = system: Lewis lung carcinoma cell line; experiment: Increased life span at the lewis lung dose of 4 (mg/kg/day); assay type: functional, Mus musculus
[19] = system: Lewis lung carcinoma cell line; experiment: Mean body weight change after inoculation of 3.2 x 10 e 5 cells iv and administration of compounds iv from days 1-5 at the dose of 2.3 (mg/kg/day); assay type: functional, Mus musculus; summary of the method: as §3
Mus musculus = experiment: The number of mice survived for 30 days at the dose of 5 (mg/kg/day); assay type: functional
[20] = system: Lewis lung carcinoma cell line; experiment: Mean body weight change after inoculation of 3.2 x 10 e 5 cells iv and administration of compounds iv from days 1-5 at the dose of 4 (mg/kg/day); assay type: functional, Mus musculus; summary of the method: as §3
[21] = system: Lewis lung carcinoma cell line; experiment: Mean body weight change after inoculation of 3.2 x 10 e 5 cells iv and administration of compounds iv from days 1-5 at the dose of 1.3 (mg/kg/day); assay type: functional, Mus musculus; summary of the method: as §3
[22] = Inhibition of growth of lung small cell carcinoma RERF-LC-MA cell line; assay type: functional; conditions: Homo sapiens; read-out: ED50 (the source's name); summary of the method: as §1

COc1cc([C@@H]2c3cc4c(cc3[C@@H](CCN(C)Cc3ccncc3)C3COC(=O)[C@@H]32)OCO4)cc(OC)c1O.Cl.Cl (some centres undefined)
IC50 (P388 [1]): 0.1 µM | IC50 (Tubulin): > 100 µM | IC50 [2]: 31.4 µM

COc1cc([C@@H]2c3cc4c(cc3[C@@H](CCN(C)CCN3CCCCC3)C3COC(=O)[C@@H]32)OCO4)cc(OC)c1O.Cl.Cl (some centres undefined)
EC50 [3]: 4 µg/mL | ILS max (P388 [4]): 131% | EC50 (A549): 1.8 µg/mL | ILS max (P388 [5]): 165% | ILS max (P388 [6]): 259% | ILS max [7]: 20% | bwc [8]: -3.5 g | EC50 [9]: 4.4 µg/mL | EC50 (COLO 320DM): 3.2 µg/mL | ILS max [10]: 55% | Inhibition [11]: 97% | EC50 [12]: 0.35 µg/mL | bwc [13]: 0.7 g | EC50 (Homo sapiens): 0.36 µg/mL | Inhibition [14]: 72% | EC50 (ACHN): 2.7 µg/mL | EC50 [15]: 29 µg/mL | ILS max [16]: 14% | IC50 (Tubulin): > 167 µM | EC50 (SBC-3): 0.54 µg/mL | ILS max [17]: 75% | ILS max [18]: 108% | bwc [19]: -0.6 g | Survivors (Mus musculus): 6 | bwc [20]: -1 g | IC50 [2]: 60.9 µM | bwc [21]: 0.1 g | EC50 [22]: 27 µg/mL

COc1cc([C@@H]2c3cc4c(cc3[C@@H](CCN(C)CCCN(C)C)C3COC(=O)[C@@H]32)OCO4)cc(OC)c1O.Cl.Cl (some centres undefined)
IC50 (P388 [1]): 0.055 µM | IC50 (Tubulin): > 100 µM | IC50 [2]: 26.9 µM

COc1cc([C@@H]2c3cc4c(cc3[C@@H](CCN(C)CCCCCCN(C)C)C3COC(=O)[C@@H]32)OCO4)cc(OC)c1O.Cl.Cl (some centres undefined)
IC50 (P388 [1]): 0.037 µM | IC50 (Tubulin): > 133 µM | IC50 [2]: 30 µM

COc1cc([C@@H]2c3cc4c(cc3[C@@H](CCN(C)Cc3ccccn3)C3COC(=O)[C@@H]32)OCO4)cc(OC)c1O.Cl.Cl (some centres undefined)
IC50 (P388 [1]): 0.14 µM | IC50 (Tubulin): > 100 µM | IC50 [2]: 31.4 µM

COc1cc([C@@H]2c3cc4c(cc3[C@@H](CCN(C)CCN3CCOCC3)C3COC(=O)[C@@H]32)OCO4)cc(OC)c1O.Cl.Cl (some centres undefined)
IC50 (P388 [1]): 0.26 µM | IC50 (Tubulin): > 167 µM | IC50 [2]: 116 µM

COc1cc([C@@H]2c3cc4c(cc3[C@@H](CCNCCN(C)C)C3COC(=O)[C@@H]32)OCO4)cc(OC)c1O.Cl.Cl (some centres undefined)
IC50 (P388 [1]): 0.04 µM | IC50 (Tubulin): > 100 µM | IC50 [2]: 13.3 µM

COc1cc([C@@H]2c3cc4c(cc3[C@@H](CCN(C)N3CCN(C)CC3)C3COC(=O)[C@@H]32)OCO4)cc(OC)c1O.Cl.Cl (some centres undefined)
IC50 (P388 [1]): 0.0043 µM | IC50 (Tubulin): > 100 µM | IC50 [2]: 32.3 µM

CCN(CC)CCN(C)CC[C@@H]1c2cc3c(cc2[C@@H](c2cc(OC)c(O)c(OC)c2)[C@H]2C(=O)OCC12)OCO3.Cl.Cl (some centres undefined)
IC50 (P388 [1]): 0.037 µM | IC50 (Tubulin): > 100 µM | IC50 [2]: 53.8 µM

COc1cc([C@@H]2c3cc4c(cc3[C@@H](CC(=O)O)C3COC(=O)[C@@H]32)OCO4)cc(OC)c1O (some centres undefined)
IC50 (P388 [1]): 15 µM

COc1cc([C@@H]2c3cc4c(cc3[C@@H](CCCO)C3COC(=O)[C@@H]32)OCO4)cc(OC)c1O (some centres undefined)
IC50 (P388 [1]): 0.05 µM | IC50 (Tubulin): 26 µM | IC50 [2]: 42.1 µM

COc1cc([C@@H]2c3cc4c(cc3[C@@H](CCO)C3COC(=O)[C@@H]32)OCO4)cc(OC)c1O (some centres undefined)
IC50 (P388 [1]): 0.05 µM | IC50 (Tubulin): 2 µM | IC50 [2]: 13.8 µM

COc1cc([C@@H]2c3cc4c(cc3[C@@H](CC(=O)NCCc3cccn3C)C3COC(=O)[C@@H]32)OCO4)cc(OC)c1O.Cl (some centres undefined)
IC50 (P388 [1]): 1.5 µM | IC50 (Tubulin): > 100 µM

COc1cc([C@@H]2c3cc4c(cc3[C@@H](CCN(C)CCO)C3COC(=O)[C@@H]32)OCO4)cc(OC)c1O.Cl (some centres undefined)
IC50 (P388 [1]): 0.07 µM | IC50 (Tubulin): > 100 µM | IC50 [2]: 17.2 µM
